Only a selection was taken, and hits are over-represented in it overall.
INS-1E rescue = protection of INS-1E cells from cytokine death, primary screen, ATP luminescence, single point. 20,000 tested, 0.1% active. AID 488910, 2010. INS-1E cytokine-induced death, 48 h; normalised: neutral wells 0, positive control 100. protection from cytokine-induced ATP loss, % at 10 µM;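 active = mean replicate protection from cytokine-induced ATP loss at least 50% and at least 75% of replicates each reaching 50%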
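Assay system: INS-1E rat cells / Quantity: 8000 cells per well / Medium: RPMI without phenol red, 5% FBS / Probe or stimulus: three-cytokine cocktail (IFN-γ, TNF-α, IL-1β) / Dosing: one compound concentration, pin transfer / Timing: 48 h co-treatment, 10 min post-lysis read / Technique: CellTiter-Glo luminescence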
T cruzi intra = inhibitors of intracellular Trypanosoma cruzi, primary screen, cell-based, plate reader, single point, set 2; intracellular Trypanosoma cruzi in host cells; activity score (inhibition), % at 5.01 µM; 22,000 tested, 4.9% active; AID 651903, 2012; in the data active = activity score above about 55%;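 also: parasites and compound incubated about four days before reading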
A1 apoptosis 2 = A1 inhibitors via caspase activation, primary screen, cell-based, luminescence, HTS, two replicates; AID 2465, 2010; caspase activation, % (test concentration not listed); MEF A1-2A-BIM cells, caspase-Glo luminescence, 3 h; percent of clofoctol response, DMSO zero; 24,000 tested, under 10 active; in the data active = caspase activation above about 5.9%
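System: mouse embryonic fibroblasts co-expressing A1 and BIM (A1-2A-BIM), primed for A1 dependence; amount: 2500 cells/well; doses: 50 nL pinned compound; schedule: cells settled overnight, compound exposure 3 h at 37 °C, 5% CO2; detection: Caspase-Glo 3/7 luminescence, 1 h at room temperature; read-out: Caspase-3/7 activation, seen as rise in luminescence signal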
A number is an active result; - = inactive; ? = inconclusive; . = not tested or not shown.

SMILES | INS-1E rescue | T cruzi intra | A1 apoptosis 2
O=C(CCCCCCC(=O)Nc1ccccc1O)N/N=C/c1ccc(I)cc1 | - | - | -
O=C(NO)c1ccc(C(=O)N/N=C/c2ccc(-c3ccccc3)cc2)cc1 | - | - | -
COc1ccc(NC(=O)Nc2ccc3c(c2)C(=O)N([C@H](C)CO)C[C@H](C)[C@H](CN(C)Cc2ccc(C(F)(F)F)cc2)OCCCC[C@@H](C)O3)cc1 | - | 71 | .
Cc1ccc(S(=O)(=O)Nc2ccc3c(c2)C(=O)N([C@H](C)CO)C[C@H](C)[C@@H](CN(C)Cc2ccc(C(F)(F)F)cc2)O3)cc1 | - | 67.5 | -
C[C@H]1CN([C@@H](C)CO)C(=O)c2cccc(NC(=O)Nc3ccccc3)c2O[C@@H]1CN(C)Cc1ccc(C(=O)Nc2ccccc2N)cc1 | - | 74 | -
O=C(Nc1ccccc1)C1=C[C@H](c2ccc3c(c2)Cc2ccccc2-3)C[C@H](OCc2ccc(CO)cc2)O1 | . | . | -
C[C@H](CO)N1C[C@H](C)[C@H](CN(C)Cc2cccc(C(F)(F)F)c2)Oc2ncc(-c3cc4ccccc4o3)cc2C1=O | . | 90.2 | .
C[C@@H]1CN([C@H](C)CO)C(=O)Cc2cc(N(C)C)ccc2O[C@@H]1CN(C)Cc1ccc(C(F)(F)F)cc1 | - | - | -
C[C@@H]1CN([C@H](C)CO)C(=O)c2cc(NS(=O)(=O)c3ccc(Cl)cc3)ccc2O[C@@H]1CN(C)Cc1ccc(-c2ccccc2)cc1 | - | - | -
C[C@H]1CN([C@@H](C)CO)C(=O)c2cccc(NC(=O)c3ccncc3)c2O[C@@H]1CN(C)Cc1ccccc1 | - | 80.6 | .
CCOC(=O)[C@@H]1CCCCN1C(=O)C(=O)OC | . | . | -
COc1ccc(C#Cc2ccc3c(c2)[C@]2(C(=O)N3)[C@H](C(N)=O)[C@H]3C(=O)O[C@H](c4ccccc4)[C@H](c4ccccc4)N3[C@@H]2c2ccccc2OCCO)cc1 | . | . | -
CN(C)CCCOc1ccc(/C=N/NC(=O)CCCCC(=O)NO)cc1 | - | - | -
C[C@@H]1CN([C@H](C)CO)C(=O)c2cccc(NC(=O)c3ccc(-c4nccs4)cc3)c2O[C@@H]1CN(C)Cc1ccc(C(=O)Nc2ccccc2N)cc1 | ? | 81 | .
Cc1ccc(S(=O)(=O)N(C)C[C@H]2Oc3c(NC(=O)Nc4ccc(C(F)(F)F)cc4)cccc3C(=O)N([C@@H](C)CO)C[C@H]2C)cc1 | - | 79 | -
Cc1ccc(S(=O)(=O)N(C)C[C@H]2Oc3c(NC(=O)Nc4cccc5ccccc45)cccc3C(=O)N([C@H](C)CO)C[C@H]2C)cc1 | - | - | -
C[C@H]1CN([C@@H](C)CO)C(=O)c2cccc(NC(=O)Nc3ccc(C(F)(F)F)cc3)c2O[C@@H]1CN(C)C(=O)Nc1cccc2ccccc12 | - | 66 | -
COc1ccc(S(=O)(=O)N(C)C[C@H]2Oc3ccc(NS(=O)(=O)c4ccc(C)cc4)cc3CC(=O)N([C@@H](C)CO)C[C@H]2C)cc1 | - | - | .
C[C@H](CO)N1C[C@H](C)[C@@H](CN(C)Cc2ccncc2)Oc2c(NC(=O)c3nc4ccccc4s3)cccc2C1=O | - | - | -
C[C@H](CO)N1C[C@H](C)[C@H](CN(C)S(=O)(=O)c2ccc(F)cc2)Oc2ncc(-c3cc4ccccc4o3)cc2C1=O | . | - | .
Cc1ccc(S(=O)(=O)N(C)C[C@@H]2Oc3c(NC(=O)Nc4ccc(C(F)(F)F)cc4)cccc3C(=O)N([C@H](C)CO)C[C@@H]2C)cc1 | - | 85 | -
O=C(CCCCCCC(=O)Nc1ccccc1O)N=NC=C1C=CN(O)C=C1 | - | - | -
O=C(CCCCCC(=O)NN=C1CCCC1)NO | . | . | -
C[C@@H]1CN([C@@H](C)CO)C(=O)c2cc(NS(=O)(=O)c3ccc(F)cc3)ccc2O[C@H]1CN(C)Cc1ccc(C(F)(F)F)cc1 | - | - | -
Cc1ccc(S(=O)(=O)Nc2ccc3c(c2)CC(=O)N([C@@H](C)CO)C[C@@H](C)[C@@H](CN(C)S(=O)(=O)c2ccc(C)cc2)O3)cc1 | - | 62 | -
SMILES | INS-1E rescue | T cruzi intra | A1 apoptosis 2
C[C@H](CO)N1C[C@H](C)[C@H](CN(C)S(=O)(=O)c2ccc(Cl)cc2)Oc2ccc(NS(=O)(=O)c3ccc(Cl)cc3)cc2C1=O | . | 64 | -
CC(C)NC(=O)Nc1cccc2c1O[C@H](CN(C)Cc1ccc(C(=O)Nc3ccccc3N)cc1)[C@H](C)CN([C@H](C)CO)C2=O | - | - | -
C[C@@H]1CN([C@@H](C)CO)C(=O)Cc2cc(NC(=O)Nc3ccc(F)cc3)ccc2O[C@@H]1CN(C)Cc1ccc(-c2ccccc2)cc1 | - | 61.0 | -
C[C@@H]1CN([C@H](C)CO)C(=O)c2cccc(NS(=O)(=O)c3ccc(Cl)cc3)c2O[C@H]1CN(C)Cc1ccc(Oc2ccccc2)cc1 | - | 58 | -
C[C@H](CO)N1C[C@H](C)[C@H](CN(C)CC2CC2)Oc2c(NC(=O)c3ccncc3)cccc2C1=O | - | - | -
Cc1ccsc1/C=N/NC(=O)c1ccc(C(=O)NO)cc1 | - | - | -
C[C@H](CO)N1C[C@H](C)[C@H](CN(C)C(=O)Nc2ccccc2)Oc2ncc(C#Cc3ccccc3)cc2C1=O | . | - | -
Cc1ccc(S(=O)(=O)Nc2ccc3c(c2)C(=O)N([C@@H](C)CO)C[C@@H](C)[C@H](CN(C)C(=O)Nc2ccc(C(F)(F)F)cc2)OCCCC[C@@H](C)O3)cc1 | . | . | -
C[C@@H]1CN([C@@H](C)CO)C(=O)c2cccc(NC(=O)Nc3ccc(C(F)(F)F)cc3)c2O[C@H]1CN(C)Cc1ccc(C(=O)Nc2ccccc2N)cc1 | - | ? | -
COC(=O)CCCCCCC(=O)N/N=C/c1ccc(-c2ccccc2)c(F)c1 | - | - | -
C[C@@H]1CN([C@@H](C)CO)C(=O)c2cccc(NS(=O)(=O)c3cccs3)c2O[C@@H]1CN(C)C(=O)Nc1ccc(F)cc1 | - | - | .
C[C@@H]1CN([C@H](C)CO)C(=O)c2cccc(N(C)C)c2O[C@H]1CN(C)Cc1ccc(Oc2ccccc2)cc1 | - | 70 | -
C[C@@H]1CN([C@@H](C)CO)C(=O)c2cccc(NC(=O)Nc3ccc(C(F)(F)F)cc3)c2O[C@H]1CN(C)C(=O)NC1CCCCC1 | - | - | -
O=C(C1=C[C@@H](c2ccc3c(c2)Cc2ccccc2-3)C[C@@H](OCc2ccc(CO)cc2)O1)N1CCCCC1 | . | . | -
C[C@H]1CN([C@@H](C)CO)C(=O)Cc2cc(NC(=O)C3CCCCC3)ccc2O[C@H]1CN(C)Cc1ccc(Oc2ccccc2)cc1 | - | - | .
C[C@H](CO)N1C[C@H](C)[C@H](CN(C)Cc2ccc(C(F)(F)F)cc2)Oc2ccc(NS(=O)(=O)c3ccccc3)cc2CC1=O | - | - | .
C[C@@H]1CN([C@H](C)CO)C(=O)c2cc(NC(=O)Nc3cccc4ccccc34)ccc2O[C@@H]1CN(C)Cc1ccc(Oc2ccccc2)cc1 | - | - | .
C[C@@H]1CN([C@H](C)CO)C(=O)Cc2cc(N(C)C)ccc2O[C@H]1CN(C)Cc1ccc(C(F)(F)F)cc1 | - | 64 | -
C[C@@H]1CN([C@H](C)CO)C(=O)Cc2cc(NC(=O)Nc3ccc(F)cc3)ccc2O[C@@H]1CN(C)CC1CCCCC1 | - | 67 | -
C[C@H]1CN([C@@H](C)CO)C(=O)Cc2cc(NC(=O)Cc3ccccc3)ccc2O[C@@H]1CN(C)Cc1ccc2c(c1)OCO2 | - | 57 | -
C[C@H]1CN([C@@H](C)CO)C(=O)c2cccc(NC(=O)Nc3ccc(C(F)(F)F)cc3)c2O[C@@H]1CN(C)S(=O)(=O)c1ccc(F)cc1 | - | - | .

Bioassay records (PubChem)
